# Source: PubChem
# hERG protect: hERG rescue from dofetilide block, primary screen, cell-based, CHO-hERG, FluxOR thallium flux, dofetilide IC70; Voltage-gated inwardly rectifying potassium channel KCNH2 (Homo sapiens), Q12809; dofetilide IC70 present; activation (rescue from dofetilide block), less the hit threshold, % at 10 µM; hit rate 0.51% among 310,000; AID 1511, 2009;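 active = activation above the mean of controls blocked by dofetilide plus 5 SD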;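 also: thallium influx through hERG after potassium depolarization seen as dye fluorescence rise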
# KCNK3 block: human KCNK3 channel inhibitors, primary screen, CHO cells, FluxOR thallium flux, B-score | Potassium channel subfamily K member 3 (Homo sapiens), O14649 | FluxOR fluorescence; hits give low values | B-score at 10 µM | hit rate 0.84% among 340,000;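 active = B-score under library mean minus 4 SD, starting fluorescence ratio at most library mean plus 5 SD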;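 also: more negative B-score means stronger inhibition of thallium flux through KCNK3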
# KCNQ1 act: potentiators or activators of KCNQ1 channel, primary screen, cell-based, thallium flux, high-throughput; Potassium voltage-gated channel subfamily KQT member 1 (Homo sapiens), P51787; CHO-K1 KCNQ1, thallium flux FluxOR fluorescence; hits give high values; B-score at 10 µM; hit rate 0.35% among 310,000; AID 2648, 2010;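 active = fluorescence ratio B-score, a plate-corrected score, at least three library SD, with initial intensity B-score within 5 SD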
#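 Doses: Single concentration per compound, DMSO matched to controls | Test system: KCNQ1-transfected CHO-K1 cells | Timing: 90 min dye loading and 20 min compound exposure, both at room temperature | Measured by: Kinetic FluxOR thallium fluorescence, 10-s 1-Hz baseline, 110-s post-stimulus read | Medium: Assay buffer with matched DMSO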
# KCNQ1 inh: inhibitors of human KCNQ1 channel, primary screen, cell-based, thallium flux, high-throughput. Potassium voltage-gated channel subfamily KQT member 1 (Homo sapiens), P51787. CHO-K1 KCNQ1, FluxOR thallium flux fluorescence; hits give high values. B-score at 10 µM. hit rate 1.3% among 310,000. AID 2642, 2010;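 active = compounds whose thallium flux B-score, printed positive for inhibition, exceeds three library SD while starting fluorescence stays within three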;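 also: channel opened by potassium depolarization with thallium stimulus after 20 min compound exposure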
# KCNK9 block: KCNK9 potassium channel inhibitors, primary screen, HEK293 cells, thallium flux; Potassium channel subfamily K member 9 (Homo sapiens), Q9NPC2; FluxOR thallium flux fluorescence; hits give low values; B-score at 10 µM; hit rate 1.2% among 310,000;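 active = ratio B-score over 3 SD below the library mean, with starting fluorescence within 5 SD of its mean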;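 also: negative B-score means less thallium flux so channel inhibition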
# KCNQ1 inh valid: KCNQ1 potassium channel inhibitors, confirmation, cell-based, Tl flux, duplicate. KCNQ1 cell line, FluxOR thallium flux fluorescence. shares compounds with KCNQ1 inh. AID 588353, 2011. inhibition, % at 10 µM. hit rate 93% among 1,600;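 active = primary screen active, with duplicate mean exceeding buffer control mean plus 3 SD of buffer wells, cut at about 28% in these data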;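 also: 0% = buffer control ratio and 100% = XE991 inhibitor control ratio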
# CHO KCNQ1 ctr: thallium flux effects in parental CHO cells, counter-screen for KCNQ1 inhibitor project, cell-based, Tl flux; shares compounds with KCNQ1 inh; parental CHO-K1, FluxOR thallium flux fluorescence ratio; hits give low values; zero means no signal rise above baseline; fluorescence ratio (Tl flux) at 10 µM; hit rate 21% among 1,600; AID 588366, 2011;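 active = mean of duplicate thallium-flux fluorescence ratios in parental host cells more than 5 SD below the buffer control mean, cut at about 0.38 in these data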;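 also: ratio is peak minus minimum fluorescence divided by baseline fluorescence; actives read low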
# KCNQ1 APC inh: KCNQ1 channel inhibitors, confirmation, orthogonal assay, cell-based, automated electrophysiology. shares compounds with KCNQ1 inh. hit rate 20% among 490. calls only at 10 µM. KCNQ1-CHO cells, automated patch clamp current;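 active = KCNQ1 current drop exceeding 3 SD of negative control wells, seen in both duplicate runs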;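 also: steady state current during a 2 s step from -80 to +40 mV; negative values mean current inhibition and positive values mean potentiation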
# KCNQ2 inh: KCNQ2 channel inhibition, selectivity assay for KCNQ1 inhibitor project, cell-based; KCNQ2 cells, FluxOR thallium flux fluorescence; inhibition, % at 10 µM; shares compounds with KCNQ1 inh; hit rate 71% among 1,600;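 active = mean percent inhibition of the KCNQ2 thallium signal more than 5 SD above the buffer-only control wells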;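 also: KCNQ2 expressed in CHO cells; 0% = buffer control wells and 100% = XE-991 inhibitor control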
# KCNQ1-KCNE1 inh: KCNQ1/KCNE1 channel inhibition, selectivity assay for KCNQ1 inhibitor project, CHO-K1 cells, thallium flux, FluxOR; shares compounds with KCNQ1 inh; FluxOR thallium flux fluorescence; inhibition, % at 10 µM; hit rate 77% among 1,600; AID 652147, 2013;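 active = mean percent inhibition of duplicate wells above the buffer-only control mean plus 3 SD of those controls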;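 also: 0% = buffer only wells and 100% = XE-991 inhibitor control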
# KCNK9 inh conf: KCNK9 potassium channel inhibitors, confirmation, HEK293 cells, thallium flux, duplicate | shares compounds with KCNK9 block | FluxOR thallium flux fluorescence | inhibition, % at 10 µM | hit rate 43% among 4,900 | AID 492992, 2010;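 active = thallium signal inhibited by more than 5 SD of the compound-free buffer control wells, on both duplicate plates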;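 also: 0% = assay buffer control wells without compound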
# Kir2-1 spec: mouse Kir2.1 channel inhibition, confirmation, selectivity assay for KCNK9 modulator project, cell-based, HEK293, thallium flux | shares compounds with KCNK9 block | Kir2.1 cells, FluxOR thallium flux fluorescence | hit rate 4% among 4,900 | AID 492993, 2010 | inhibition, % at 10 µM;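 active = thallium signal drop more than 5 SD beyond the mean of the no-compound control wells, seen in both duplicate plates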;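 also: signal is fluorescence rise after thallium addition divided by baseline fluorescence; plate controls were assay buffer only for no effect and full block by chlorpromazine control for full effect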
# Target sequence (P35561 whole entry, looked up): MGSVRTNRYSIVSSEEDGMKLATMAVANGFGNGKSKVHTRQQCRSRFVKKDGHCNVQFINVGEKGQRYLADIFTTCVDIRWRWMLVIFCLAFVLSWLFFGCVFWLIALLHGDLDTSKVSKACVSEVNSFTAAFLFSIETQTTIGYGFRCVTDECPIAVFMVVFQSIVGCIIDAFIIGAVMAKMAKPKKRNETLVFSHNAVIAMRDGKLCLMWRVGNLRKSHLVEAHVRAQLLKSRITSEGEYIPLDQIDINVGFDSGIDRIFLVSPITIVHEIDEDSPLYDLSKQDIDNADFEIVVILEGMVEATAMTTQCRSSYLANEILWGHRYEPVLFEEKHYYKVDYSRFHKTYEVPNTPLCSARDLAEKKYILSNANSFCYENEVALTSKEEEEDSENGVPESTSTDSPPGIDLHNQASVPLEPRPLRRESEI
# KCNK9 uninduced: thallium flux in non-induced HEK293 cells, confirmation, counter-screen for KCNK9 inhibitor project, cell-based, second counter screen, non-induced KCNK9-HEK293. shares compounds with KCNK9 block. FluxOR thallium flux. inhibition, % at 10 µM. hit rate 40% among 4,900;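 active = thallium signal drop beyond 5 SD of the untreated control mean, on both duplicate plates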;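 also: plate controls were buffer only IC0 wells for no effect and SID17386958 at its maximal inhibitory level for full effect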
# Numbers without * were called inactive; i = inactive; . = not tested or not shown; + = active, no number. Only some compounds are listed: those with a hit (about 3.1% of all), similar ones and a draw of the others.
SMILES,hERG protect,KCNK3 block,KCNQ1 act,KCNQ1 inh,KCNK9 block,KCNQ1 inh valid,CHO KCNQ1 ctr,KCNQ2 inh,KCNQ1-KCNE1 inh,KCNK9 inh conf,Kir2-1 spec,KCNK9 uninduced,others
O=C(CN(c1cccc(C(F)(F)F)c1)S(=O)(=O)c1ccc(Cl)c([N+](=O)[O-])c1)NCc1ccccc1,-9,i,i,i,i,.,.,.,.,.,.,.,
CC(C)NC(=O)c1ccc(N(Cc2ccccc2)S(C)(=O)=O)cc1,-6,i,i,i,i,.,.,.,.,.,.,.,
O=C1c2cccc(OCc3ccc(F)cc3)c2CCN1Cc1ccc(F)cc1,-17,i,i,6*,-15*,126*,0.41,115%*,148%*,66%*,i,i,KCNQ1 APC inh=i
O=C1c2ccccc2OC2(C=Cc3ccccc3O2)N1Cc1ccccc1 (stereo not given),-9,i,i,7*,-14*,116*,0.38*,109%*,158%*,46%*,i,34%*,
Cc1cc(Cl)ccc1OC(C)C(=O)Nc1ccccc1N1CCOCC1 (stereo not given),-5,i,i,6*,-9.3*,88*,0.32*,101%*,140%*,38%*,44%*,46%*,
N#Cc1c(NC(=O)Cn2c(=O)oc3ccccc32)oc(-c2ccccc2)c1-c1ccccc1,-6,i,i,12*,-8.2*,64*,0.45,i,i,i,i,i,
COc1cccc(N2C(=O)Nc3ccc(Br)cc3C2(O)C(=O)NCCCOC(C)C)c1 (stereo not given),-11,i,i,i,i,.,.,.,.,.,.,.,
CC(C)CC(C(=O)Nc1oc(-c2ccco2)c(-c2ccco2)c1C#N)N1C(=O)c2ccccc2C1=O (stereo not given),3,-11*,i,9*,-11*,112*,0.42,88%*,65%*,72%*,i,26%*,KCNQ1 APC inh=i
Cc1ccccc1OCC(=O)N/N=C/c1ccc(N2CCOCC2)o1,-7,i,i,i,i,.,.,.,.,.,.,.,
CCS(=O)(=O)c1ccc2oc(SCC(=O)c3c(N)n(C4CC4)c(=O)[nH]c3=O)nc2c1,.,i,.,.,.,.,.,.,.,.,.,.,
COc1ccccc1C1N=C(c2ccccc2C)NO1 (stereo not given),-4,i,i,i,i,.,.,.,.,.,.,.,
O=C1c2[nH]nc(-c3ccccc3O)c2C(c2ccccc2F)N1Cc1ccco1 (stereo not given),-16,-9.1*,i,9*,-15*,126*,0.41,78%*,116%*,73%*,i,33%*,
Oc1ccc(N=Nc2ccc3c(c2)OCCO3)c(O)c1,-12,i,i,i,i,.,.,.,.,.,.,.,
Cc1ccc(CC(=O)NC2CCCc3ccccc32)cc1C (stereo not given),-7,i,i,i,i,.,.,.,.,.,.,.,
O=C(c1nc2ccc(Cl)cn2c1CNCC[C@@H]1C[C@@H]2C=C[C@H]1C2)N1CCCCCCC1,-14,i,i,9*,i,98*,0.47,82%*,84%*,i,i,i,KCNQ1 APC inh=i
CCCCn1c(/N=C/c2ccc(N(C)C)cc2)nc2ccccc21,-9,-11*,i,11*,-12*,170*,0.3*,135%*,94%*,30%*,i,55%*,
O=C(NCCC1=CCCCC1)NC12CC3CC(CC(C3)C1)C2,-22,i,i,6*,i,.,.,.,.,i,i,i,
O=C(Nc1ccc(Cl)c(Cl)c1)Nc1ccccc1NS(=O)(=O)c1cccs1,-29,i,i,18*,-13*,114*,0.43,77%*,43%*,44%*,i,i,KCNQ1 APC inh=i
CSc1cccc(NC(=S)N2CCC(c3ccccc3)C2)c1 (stereo not given),-7,i,i,i,i,.,.,.,.,i,i,i,
Clc1ccc(Oc2nc(N3CCOCC3)nc(N3CCOCC3)n2)c(C2CCCCC2)c1,-12,i,i,6*,i,98*,0.37*,105%*,91%*,i,i,i,
Cc1nn(CCc2nn[nH]n2)c2nc(-c3ccc(Br)cc3)cc(C(F)(F)F)c12,-6,i,i,8*,i,76*,0.38*,101%*,59%*,i,i,i,
O=C(Cn1c(NCCO)nc2ccccc21)Nc1ccc2c(c1)OCCCO2,.,i,.,.,.,.,.,.,.,.,.,.,
Cc1cccc2c1cnn2C(=O)CCC(=O)N1CC(C)CC(C)C1 (stereo not given),-13,i,i,11*,i,25*,0.48,72%*,i,i,i,i,
CC(C)Oc1cccc(C(=O)C2CCCN(Cc3cccn3-c3ccccn3)C2)c1 (stereo not given),-19,i,i,8*,i,52*,0.47,76%*,i,i,i,i,
CN(Cc1ccc(F)cc1)C(=O)c1cc(COc2ccc(F)cc2F)on1,4,i,i,i,i,.,.,.,.,.,.,.,
